Compounds with a hit are over-represented: about 2.3% of the library has one in this group of screens.
TRPC4 potent: positive allosteric modulators of TRPC4, primary screen, cell-based, mouse TRPC4beta, HEK293 mu-opioid, Fluo-4 calcium. DAMGO EC20, Fluo-4 Ca2+ flux; active compounds read high. hit rate 0.42% among 310,000. B-score at 10 µM. AID 2227, 2009;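 active = B-score of calcium response area above 5 SD of library B-scores, with initial fluorescence ratio within 5 SD of library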;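 also: B-score of integrated fluorescence ratio over time as area under calcium response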
TRPC6 inhibitor: mouse TRPC6 channel inhibitors, primary screen, cell-based, HEK293, membrane potential dye | Short transient receptor potential channel 6 (Mus musculus), Q61143 | ACh-evoked depolarization; active compounds read low | B-score at 10 µM | hit rate 1.1% among 310,000;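 active = B-score under library mean minus 3 SD, initial fluorescence not abnormally high, positive integrated signal ratio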;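 also: B-score derived from integrated fluorescence ratio over the kinetic read; more negative B-score means stronger inhibition of depolarization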
Target sequence (Q61143 whole entry, looked up): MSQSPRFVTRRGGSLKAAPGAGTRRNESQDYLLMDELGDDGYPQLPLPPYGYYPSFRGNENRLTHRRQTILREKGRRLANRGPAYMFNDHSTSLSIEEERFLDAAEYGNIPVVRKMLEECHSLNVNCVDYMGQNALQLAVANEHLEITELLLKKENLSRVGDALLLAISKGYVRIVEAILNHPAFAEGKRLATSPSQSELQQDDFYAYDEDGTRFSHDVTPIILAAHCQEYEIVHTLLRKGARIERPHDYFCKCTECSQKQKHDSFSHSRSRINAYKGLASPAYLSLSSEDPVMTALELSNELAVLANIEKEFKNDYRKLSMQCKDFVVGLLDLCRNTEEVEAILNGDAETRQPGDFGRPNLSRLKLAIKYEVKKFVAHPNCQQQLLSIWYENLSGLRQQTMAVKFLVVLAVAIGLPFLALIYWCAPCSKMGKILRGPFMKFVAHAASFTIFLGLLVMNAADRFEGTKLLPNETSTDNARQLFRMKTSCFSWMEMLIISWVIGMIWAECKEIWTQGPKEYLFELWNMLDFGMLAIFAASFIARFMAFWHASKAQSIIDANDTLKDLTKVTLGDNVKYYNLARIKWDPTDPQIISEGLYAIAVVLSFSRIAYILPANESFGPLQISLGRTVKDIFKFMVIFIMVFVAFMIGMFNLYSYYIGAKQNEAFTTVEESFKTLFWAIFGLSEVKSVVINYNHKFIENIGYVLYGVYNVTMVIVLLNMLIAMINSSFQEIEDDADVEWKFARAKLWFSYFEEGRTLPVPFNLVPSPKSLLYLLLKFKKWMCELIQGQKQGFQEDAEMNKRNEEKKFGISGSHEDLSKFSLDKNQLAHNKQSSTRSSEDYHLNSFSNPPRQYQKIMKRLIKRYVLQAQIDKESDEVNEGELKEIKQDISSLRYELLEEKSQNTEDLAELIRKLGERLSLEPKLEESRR
TRPC4 inh: inhibitors of mouse TRPC4 channel, primary screen, Fluo4 calcium, HEK293 TRPC4beta/mu-opioid cells | DAMGO-evoked Fluo4 calcium flux; active compounds read low | hit rate 0.39% among 300,000 | AID 2247, 2010 | B-score at 10 µM | Short transient receptor potential channel 4 (Mus musculus), Q9QUQ5;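 active = B-score over 3 SD under the library average, no early fluorescence shift, positive overall ratio signal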
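Material: HEK293 cells with stable TRPC4beta plus mu-opioid receptor expression; probe or stimulus: DAMGO in two steps, submaximal then maximal; technique: Fluo4 calcium fluorescence by kinetic imaging, 5 s 1 Hz baseline; measure: integrated fluorescence ratio relative to baseline, converted to per-well B score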
TRPC6 activator: mouse TRPC6 channel activators, primary screen, cell-based, HEK293, membrane potential dye. AID 2550, 2010. B-score at 10 µM. Short transient receptor potential channel 6 (Mus musculus), Q61143. HEK293-TRPC6 membrane potential dye fluorescence; active compounds read high. hit rate 0.13% among 310,000;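 active = B-score of the integrated fluorescence ratio above library mean plus 3 SD, and starting fluorescence ratio within library mean plus 5 SD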;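 also: higher score means more depolarization so channel activation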
TRPC4 act: activators of mouse TRPC4 channel, primary screen, Fluo4 calcium, HEK293 TRPC4beta/mu-opioid cells; Short transient receptor potential channel 4 (Mus musculus), Q9QUQ5; Fluo4 calcium fluorescence; active compounds read high; B-score at 10 µM; hit rate 0.49% among 310,000; AID 2237, 2010;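 active = B-score above 5 SD of library B-scores, and initial fluorescence ratio not above library mean plus 5 SD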;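 also: positive B-score marks a calcium rise read as TRPC4 activation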
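Assay system – TRPC4beta and mu-opioid receptor HEK293 stable cells · Measured by – Fluo4 fluorescence, kinetic · Schedule – dye loading 45 min room temperature, 110 s kinetic read · Read-out – B-scored integrated calcium fluorescence ratio · Controls – buffer and maximal DAMGO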
Numbers without * were called inactive; i = inactive.

SMILES	TRPC4 potent	TRPC6 inhibitor	TRPC4 inh	TRPC6 activator	TRPC4 act
CN(C)CCCOc1cccc(Cl)c1	32*	i	i	i	64*
CCCOc1ccc(C(=O)NCC(c2cccs2)N(C)C)cc1OC (configuration not stated)	i	i	i	i	i
O=C(c1cc(COc2ccc(F)cc2Cl)on1)N(CCO)Cc1cccs1	11*	i	i	i	i
O=C(OCc1ccccc1)N1CCc2ccccc21	i	i	i	i	i
CCOC(=O)C1=C(CNCCc2ccc(Cl)cc2)NC(=O)NC1c1cccc([N+](=O)[O-])c1 (configuration not stated)	17*	i	i	i	i
Cc1ccc(C)c(N(C(=O)c2snc(C(N)=O)c2N)C(C(=O)NCC2CCCO2)c2cccs2)c1 (configuration not stated)	i	i	i	i	i
O=C(c1ccco1)N1CCCC(c2nc3c(nnn3Cc3ccc(Cl)cc3Cl)c(=O)[nH]2)C1 (configuration not stated)	i	i	i	i	i
COc1ccc(CN2CCNC(=O)C2CC(=O)NC2CCC2)c(OC)c1 (configuration not stated)	i	i	i	i	i
Cc1ccc(C(=O)NCc2ccccn2)cc1Cl	10*	i	i	i	i
Cc1ccc(C2(CCNCc3ccc(N(C)C)cc3)CCOC(C(C)C)C2)cc1 (configuration not stated)	i	i	i	i	111*
CC#CC[N+](C)(C)CCCCCCCCCCCC	i	i	-8*	i	i
CN1CCN(CCCN2c3ccccc3Sc3ccc(Cl)cc32)CC1	i	i	i	i	i
CCOC(=O)N1CCC(c2cc(=O)n3[nH]cc(C(=O)OC)c3n2)CC1	i	i	i	i	i
CN(C)c1ccc(N=Nc2ccccc2C(=O)OCC(=O)N(C)C2CCCCC2)cc1	11*	i	i	i	i
CSc1ccc(S(=O)(=O)Nc2ccc(OCC(=O)N3CCOCC3)cc2)cc1	i	i	i	i	i
c1ccc2cc(CSCc3nc4ccccc4[nH]3)ccc2c1	i	i	i	i	i
CN(C(=O)CCc1ccccc1F)C1CCCN(Cc2ccccc2F)C1 (configuration not stated)	i	i	i	i	i
CC(C)CN(C(=O)COC(=O)CCC(=O)c1ccc(Cl)cc1)c1c(N)n(Cc2ccccc2)c(=O)[nH]c1=O	114*	i	i	i	i
COc1ccc(-c2cc(C#N)nc(N3CCNCC3)n2)cc1	i	i	i	i	129*
C/C(=N\NC(N)=S)C1=CCC2C3CC[C@H]4CC(O)CC[C@]4(C)C3CC[C@]12C (some centres not stated)	i	i	i	i	i
Cn1cnc(NCc2ccccc2)c1[N+](=O)[O-]	i	i	i	i	i
CN1CCCC(OC(=O)c2ccccc2Br)C1 (configuration not stated)	10*	i	i	i	i
CC(C)OC(=O)c1cccnc1SCC(=O)N(C)c1ccccc1	i	i	i	i	i
CCn1c(C2CC(=O)N(Cc3ccccc3)C2)nc2ccccc21 (configuration not stated)	16*	i	i	i	i
O=C(CCn1ccnc1)Nc1ccc2ccccc2c1	i	i	i	i	i
CN(C)CCCn1c(NC(=O)C2CCCCC2)nc2ccccc21	i	i	i	i	i
CN(C(=O)CSc1ncnc2scc(-c3ccccc3)c12)C1CCS(=O)(=O)C1 (configuration not stated)	i	i	i	i	i
CC(=O)[C@H]1[C@@H]2C(=O)N(c3cccc(Cl)c3)C(=O)[C@@H]2[C@H]2c3ccccc3C=CN21	i	i	i	i	i
CC(C)C(NC(=O)c1ccc(C(C)(C)C)cc1)C(=O)NCC(c1ccccc1)N(C)C (configuration not stated)	i	i	-7*	i	i
Clc1ccc(CN2C3=NCCCN3c3ccccc32)cc1Cl	i	i	-6*	i	i

Compound activity from PubChem.
